Results published in ChEMBL document CHEMBL2417477, “Synthesis and antibacterial activity of doxycycline neoglycosides” (J Nat Prod, 2013).
Converted amounts (≈) assume the structure as drawn.

Key:
[1] = Cytotoxicity against human A549 cells assessed as cell viability at 10 uM after 2 days by Alamar Blue assay relative to control; assay type: cell-based; conditions: read-out: Activity
Outline: (§1)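 Resazurin (AlamarBlue) read-out of residual metabolic activity. A549 grown in DMEM/F-12 Kaighn's and IMR 90 in MEM/EBSS, both with 10% heat-inactivated FBS, penicillin/streptomycin and 2 mM L-glutamine. Seeded at 2 × 10^3 cells/well, held 24 h at 37 °C in 5% CO2, then exposed to 10 μM final for 2 days. Controls: 1.5 mM H2O2 and 10 μg/ml actinomycin D.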

[2] = Cytotoxicity against human IMR90 cells assessed as cell viability at 10 uM after 2 days by Alamar Blue assay relative to control; assay type: cell-based; conditions: IMR-90 cells, read-out: Activity; outline: as §1
Escherichia coli [3] = assay: Antibacterial activity against tetracycline-sensitive Escherichia coli ATCC 25922 assessed as growth inhibition; assay type: functional
Escherichia coli [4] = assay: Antibacterial activity against tetracycline-resistant Escherichia coli 1-849 assessed as growth inhibition; assay type: functional
Staphylococcus aureus = assay: Antibacterial activity against tetracycline-resistant Staphylococcus aureus R2507 assessed as growth inhibition; assay type: functional
[5] = Stability of the compound in DMSO at -20 degC at 3 mM after 12 months by HPLC analysis; assay type: physicochemical; conditions: 8766 h, 3000 µM

Row | Structure (SMILES) | viability at 48 h, 10 µM [1] | viability at 48 h, 10 µM [2] | MIC (Escherichia coli [3]) | MIC (Escherichia coli [4]) | MIC (Staphylococcus aureus) | Stability [5]
1 | CON(CC(=O)Nc1ccc2c(c1O)C(=O)C1=C(O)[C@]3(O)C(=O)C(C(N)=O)=C(O)[C@@H](N(C)C)[C@@H]3[C@@H](O)[C@@H]1[C@H]2C)[C@@H]1O[C@H](CO)[C@@H](O)[C@H](O)[C@H]1NC(=O)C(F)(F)F | 98.7% | 109% | 4 µg/mL (≈ 4.98 µM) | 32 µg/mL (≈ 39.8 µM) | 16 µg/mL (≈ 19.9 µM) | –
2 | CON(CC(=O)Nc1ccc2c(c1O)C(=O)C1=C(O)[C@]3(O)C(=O)C(C(N)=O)=C(O)[C@@H](N(C)C)[C@@H]3[C@@H](O)[C@@H]1[C@H]2C)[C@H]1O[C@H](CO)[C@@H](O)[C@H](O)[C@H]1N | 99.1% | 94.6% | 4 µg/mL (≈ 5.65 µM) | 4 µg/mL (≈ 5.65 µM) | 4 µg/mL (≈ 5.65 µM) | Stable
3 | CON(CC(=O)Nc1ccc2c(c1O)C(=O)C1=C(O)[C@]3(O)C(=O)C(C(N)=O)=C(O)[C@@H](N(C)C)[C@@H]3[C@@H](O)[C@@H]1[C@H]2C)[C@H]1CC[C@H](N(C)C)[C@@H](C)O1 | 96.9% | 101% | 4 µg/mL (≈ 5.82 µM) | 32 µg/mL (≈ 46.5 µM) | 16 µg/mL (≈ 23.3 µM) | –
4 | CON(CC(=O)Nc1ccc2c(c1O)C(=O)C1=C(O)[C@]3(O)C(=O)C(C(N)=O)=C(O)[C@@H](N(C)C)[C@@H]3[C@@H](O)[C@@H]1[C@H]2C)C1O[C@H](CO)[C@@H](O)[C@H](OC(C)C(=O)O)[C@H]1NC(C)=O (mixture of isomers) | 97.7% | 104% | 8 µg/mL | 32 µg/mL | 16 µg/mL | –
5 | CONCC(=O)Nc1ccc2c(c1O)C(=O)C1=C(O)[C@]3(O)C(=O)C(C(N)=O)=C(O)[C@@H](N(C)C)[C@@H]3[C@@H](O)[C@@H]1[C@H]2C | 95.9% | 99.2% | 4 µg/mL (≈ 7.32 µM) | 8 µg/mL (≈ 14.6 µM) | 4 µg/mL (≈ 7.32 µM) | –
6 | CON(CC(=O)Nc1ccc2c(c1O)C(=O)C1=C(O)[C@]3(O)C(=O)C(C(N)=O)=C(O)[C@@H](N(C)C)[C@@H]3[C@@H](O)[C@@H]1[C@H]2C)C1OC[C@H](O)[C@@H]1O (mixture of isomers) | 98.2% | 99.3% | 4 µg/mL | 64 µg/mL | 32 µg/mL | –
7 | CON(CC(=O)Nc1ccc2c(c1O)C(=O)C1=C(O)[C@]3(O)C(=O)C(C(N)=O)=C(O)[C@@H](N(C)C)[C@@H]3[C@@H](O)[C@@H]1[C@H]2C)[C@@H]1O[C@H](CO)[C@@H](O)[C@H](O)[C@H]1N | 95.6% | 102% | 8 µg/mL (≈ 11.3 µM) | 32 µg/mL (≈ 45.2 µM) | 32 µg/mL (≈ 45.2 µM) | –
8 | C[C@H]1c2ccc(N)c(O)c2C(=O)C2=C(O)[C@]3(O)C(=O)C(C(N)=O)=C(O)[C@@H](N(C)C)[C@@H]3[C@@H](O)[C@@H]21 | – | – | 1 µg/mL (≈ 2.18 µM) | 2 µg/mL (≈ 4.35 µM) | 4 µg/mL (≈ 8.71 µM) | –
9 | C=CCOC(=O)N[C@H]1C(N(CC(=O)Nc2ccc3c(c2O)C(=O)C2=C(O)[C@]4(O)C(=O)C(C(N)=O)=C(O)[C@@H](N(C)C)[C@@H]4[C@@H](O)[C@@H]2[C@H]3C)OC)O[C@H](CO)[C@@H](O)[C@@H]1O (mixture of isomers) | 98.8% | 97.6% | 8 µg/mL | 16 µg/mL | 8 µg/mL | –
10 | C[C@H]1c2cccc(O)c2C(=O)C2=C(O)[C@]3(O)C(=O)C(C(N)=O)=C(O)[C@@H](N(C)C)[C@@H]3[C@@H](O)[C@@H]21.O [DOXYCYCLINE] | – | – | 1 µg/mL | 8 µg/mL | 2 µg/mL | –
11 | CON(CC(=O)Nc1ccc2c(c1O)C(=O)C1=C(O)[C@]3(O)C(=O)C(C(N)=O)=C(O)[C@@H](N(C)C)[C@@H]3[C@@H](O)[C@@H]1[C@H]2C)C1OC[C@@H](O)[C@@H](O)[C@@H]1O (mixture of isomers) | 97.2% | 102% | 8 µg/mL | 64 µg/mL | 32 µg/mL | –
12 | CON(CC(=O)Nc1ccc2c(c1O)C(=O)C1=C(O)[C@]3(O)C(=O)C(C(N)=O)=C(O)[C@@H](N(C)C)[C@@H]3[C@@H](O)[C@@H]1[C@H]2C)C1O[C@H](CO)[C@@H](O)[C@H](O)[C@@H]1N (mixture of isomers) | 97.1% | 98.9% | 4 µg/mL | 32 µg/mL | 32 µg/mL | –
